Structures are written as SMILES. Calls of active or inactive are those of the source. The calls are words filed in the database; no cut-off is given here.

Data set [1] relates to P388. Kind of data set: Inhibitory activity in vivo against P388 leukemia cells in mice at a dose of 12.5 mg/kg upon intraperitoneal administration. Type of data set: functional, Mus musculus. An outline of the steps:
(§1)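 Tumor source was ascites fluid implanted into BDF₁ mice. Tumor inoculation and drug dosing were both intraperitoneal, given once daily for 5 days (q1d × 5). Screening and data interpretation followed the general NCI protocol.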

Data set [2] is described as follows: Compound was tested for cytotoxic activity against human colon adenocarcinoma in vitro; IA means Inactive.
The subject of data set [3] is L1210. Kind of data set: Compound was tested for cytotoxic activity against L1210 leukemia in vitro; IA means Inactive. Type of data set: functional, cell-based. The settings on record: Mus musculus.
Data set [4] has as its system P388. Kind of data set: Inhibitory activity in vivo against P388 leukemia cells in mice at a dose of 25 mg/kg upon intraperitoneal administration. Type of data set: functional, Mus musculus. Put shortly: as §1
In data set [5] the test system is P388. Kind of data set: Inhibitory activity in vivo against P388 leukemia cells in mice at a dose of 50 mg/kg upon intraperitoneal administration. In kind it is functional, Mus musculus. An outline of the steps:
as §1

Data set [6] deals with P388. Kind of data set: Inhibitory activity in vivo against P388 leukemia cells in mice at a dose of 100 mg/kg upon intraperitoneal administration. In kind it is functional, Mus musculus. Put shortly:
as §1

Data set [7] concerns Mus musculus. Kind of data set: Compound was evaluated for inhibitory activity in vivo against P388 leukemia cells in mice at a dose of 60 mg/kg upon intraperitoneal administration. Type of data set: functional. An outline of the steps:
as §1

The test system of data set [8] is L1210. Kind of data set: Cytotoxic activity against L1210 leukemia in vitro. Type of data set: functional, Mus musculus.
For data set [9], the system named is Mus musculus. Kind of data set: Compound was evaluated for inhibitory activity in vivo against P388 leukemia cells in mice at a dose of 7.5 mg/kg upon intraperitoneal administration. Type of data set: functional. An outline of the steps: as §1
For data set [10], the system named is Mus musculus. Kind of data set: Compound was evaluated for inhibitory activity in vivo against P388 leukemia cells in mice at a dose of 3.75 mg/kg upon intraperitoneal administration. Type of data set: functional. Put shortly: as §1
A short description of data set [11]: Cytotoxic activity against human colon adenocarcinoma in vitro. Type of data set: functional.
In data set [12] the test system is Mus musculus. Kind of data set: Compound was evaluated for inhibitory activity in vivo against P388 leukemia cells in mice at a dose of 15 mg/kg upon intraperitoneal administration. Type of data set: functional. An outline of the steps:
as §1

The subject of data set [13] is Mus musculus. Kind of data set: Compound was evaluated for inhibitory activity in vivo against P388 leukemia cells in mice at a dose of 30 mg/kg upon intraperitoneal administration. In kind it is functional. Put shortly:
as §1

For data set [14], the system named is L1210 leukemia (Mus musculus). Kind of data set: Compound was evaluated for inhibitory activity against L1210 leukemia in mice at a dose of 50 mg/kg upon intraperitoneal administration.
The test system of data set [15] is Mus musculus. Kind of data set: Compound was evaluated for inhibitory activity in vivo against P388 leukemia cells in mice at a dose of 3.12 mg/kg upon intraperitoneal administration. In kind it is functional. Put shortly: as §1
Data set [16] relates to Mus musculus. Kind of data set: Compound was evaluated for inhibitory activity in vivo against P388 leukemia cells in mice at a dose of 1.56 mg/kg upon intraperitoneal administration. In kind it is functional. An outline of the steps:
as §1

For data set [17], the system named is Mus musculus. Kind of data set: Compound was evaluated for inhibitory activity in vivo against P388 leukemia cells in mice at a dose of 0.78 mg/kg upon intraperitoneal administration. Type of data set: functional. Put shortly:
as §1

Data set [18] relates to Mus musculus. Kind of data set: Compound was evaluated for inhibitory activity in vivo against P388 leukemia cells in mice at a dose of 0.39 mg/kg upon intraperitoneal administration. In kind it is functional. An outline of the steps: as §1

`O=C1c2cc([N+](=O)[O-])cc3cc([N+](=O)[O-])cc(c23)C(=O)N1c1nncs1`: the T/C with P388 [1] worked out at 91; in the data set with P388 [4], 119; with P388 [5], 127; with P388 [6], 137. Moreover, in data set [2], the Cytotoxic concentration entry is on record as “Not Active”. Moreover, the Cytotoxic concentration result in the data set on L1210 [3] is “inactive”.
Take `CN(C)CCN1C(=O)c2cc(N)cc3cc(N)cc(c23)C1=O.Cl.Cl.Cl`: the T/C was determined as 188 in the data set on Mus musculus [7], 163 in the data set on Mus musculus [9], 125 with Mus musculus [10] and 163 with Mus musculus [12]. Moreover, the Cytotoxic concentration with L1210 [8] stood at 337 nM; in [11], 677 nM.
For the molecule `Cl.Nc1cc2c3c(cc(N)cc3c1)C(=O)N(CCN1CCCCC1)C2=O`, the T/C turned out to be 119 in the data set with P388 [1]; 142 in the data set with Mus musculus [13]; 191 in the data set with Mus musculus [7]; 145 in data set [14]; 136 in the data set with Mus musculus [12]. Further, the Cytotoxic concentration with L1210 [8] stood at 1390 nM; in data set [11], 1270 nM.
`Cl.O=C1c2cc([N+](=O)[O-])cc3cc([N+](=O)[O-])cc(c23)C(=O)N1CCN1CCCC1`: the T/C worked out at 136 in the data set on Mus musculus [15], 138 in the data set with Mus musculus [16], 126 in the data set on Mus musculus [17] and 117 in the data set on Mus musculus [18]. Further, the Cytotoxic concentration in the data set on L1210 [8] amounted to 82.9 nM; in data set [11], 172 nM.

The values above are taken from ChEMBL document CHEMBL1123030, “N-(Aminoalkyl)imide antineoplastic agents. Synthesis and biological activity” (J Med Chem, 1985).
